Data set [1] in a line: Cytotoxicity against HDF after 72 hrs by MTS assay. Particulars: human, HDF cells. A general note: Formazan colour is commonly taken as a measure of viable cells.
Data set [2] is described as follows: Half life in mouse liver microsomes at 0.4 ug/mL by HPLC-MS analysis in presence of NADPH. Type of data set: ADME, Microsome. In general terms: Liver microsomes are a subcellular fraction often used to study metabolism.
The subject of data set [3] is BXPC-3. Put plainly: Cytotoxicity against human BxPC3 cells after 72 hrs by MTS assay. It is filed as functional. Particulars: BXPC-3, 72 h.
Data set [4] deals with HCT-116. Put plainly: Cytotoxicity against human HCT116 cells after 72 hrs by MTS assay. Particulars: HCT-116, 72 h. Type of data set: functional.
Data set [5] relates to Jurkat. Put plainly: Cytotoxicity against human Jurkat cells after 72 hrs by MTS assay. Type of data set: functional.
In data set [6] the test system is HuT78. In words: Cytotoxicity against human HUT78 cells after 72 hrs by MTS assay. The following applies: HuT78, 72 h. It is filed as functional.
Data set [7] deals with Liver. Put plainly: Half life in mouse liver microsomes assessed as gluconoride formation at 0.4 ug/mL by HPLC-MS analysis in presence of UDPGA. It is filed as ADME, Microsome. A digest of the protocol:
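Mouse liver microsome incubation run for phase II conjugation, with UDPGA added. Half-life was determined, and the glucuronide conjugate was detected by mass spectrometry.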

Data set [8] concerns the target T1, Histone deacetylase 8 (Homo sapiens, UniProt Q9BY41).
T1 sequence (Q9BY41 whole entry): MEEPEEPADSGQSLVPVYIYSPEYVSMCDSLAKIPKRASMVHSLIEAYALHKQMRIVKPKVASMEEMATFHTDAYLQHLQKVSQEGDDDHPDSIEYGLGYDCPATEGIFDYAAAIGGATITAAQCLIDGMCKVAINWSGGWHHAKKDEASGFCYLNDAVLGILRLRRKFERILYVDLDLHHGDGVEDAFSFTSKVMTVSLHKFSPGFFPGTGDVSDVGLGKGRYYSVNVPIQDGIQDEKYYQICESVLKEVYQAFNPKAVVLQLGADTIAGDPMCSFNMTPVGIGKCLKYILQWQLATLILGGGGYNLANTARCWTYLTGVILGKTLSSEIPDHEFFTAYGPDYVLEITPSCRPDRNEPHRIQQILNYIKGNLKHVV
Put plainly: Competitive inhibition of human recombinant HDAC8 by Michaelis-Menten equation analysis.

Data set [9] has as its target Histone deacetylase 5 (Homo sapiens, UniProt Q9UQL6). In words: Inhibition of human recombinant HDAC5 by Michaelis-Menten equation analysis.
Data set [10] has as its target T2, Protein deacetylase HDAC6 (Homo sapiens, UniProt Q9UBN7).
T2 sequence (Q9UBN7 whole entry): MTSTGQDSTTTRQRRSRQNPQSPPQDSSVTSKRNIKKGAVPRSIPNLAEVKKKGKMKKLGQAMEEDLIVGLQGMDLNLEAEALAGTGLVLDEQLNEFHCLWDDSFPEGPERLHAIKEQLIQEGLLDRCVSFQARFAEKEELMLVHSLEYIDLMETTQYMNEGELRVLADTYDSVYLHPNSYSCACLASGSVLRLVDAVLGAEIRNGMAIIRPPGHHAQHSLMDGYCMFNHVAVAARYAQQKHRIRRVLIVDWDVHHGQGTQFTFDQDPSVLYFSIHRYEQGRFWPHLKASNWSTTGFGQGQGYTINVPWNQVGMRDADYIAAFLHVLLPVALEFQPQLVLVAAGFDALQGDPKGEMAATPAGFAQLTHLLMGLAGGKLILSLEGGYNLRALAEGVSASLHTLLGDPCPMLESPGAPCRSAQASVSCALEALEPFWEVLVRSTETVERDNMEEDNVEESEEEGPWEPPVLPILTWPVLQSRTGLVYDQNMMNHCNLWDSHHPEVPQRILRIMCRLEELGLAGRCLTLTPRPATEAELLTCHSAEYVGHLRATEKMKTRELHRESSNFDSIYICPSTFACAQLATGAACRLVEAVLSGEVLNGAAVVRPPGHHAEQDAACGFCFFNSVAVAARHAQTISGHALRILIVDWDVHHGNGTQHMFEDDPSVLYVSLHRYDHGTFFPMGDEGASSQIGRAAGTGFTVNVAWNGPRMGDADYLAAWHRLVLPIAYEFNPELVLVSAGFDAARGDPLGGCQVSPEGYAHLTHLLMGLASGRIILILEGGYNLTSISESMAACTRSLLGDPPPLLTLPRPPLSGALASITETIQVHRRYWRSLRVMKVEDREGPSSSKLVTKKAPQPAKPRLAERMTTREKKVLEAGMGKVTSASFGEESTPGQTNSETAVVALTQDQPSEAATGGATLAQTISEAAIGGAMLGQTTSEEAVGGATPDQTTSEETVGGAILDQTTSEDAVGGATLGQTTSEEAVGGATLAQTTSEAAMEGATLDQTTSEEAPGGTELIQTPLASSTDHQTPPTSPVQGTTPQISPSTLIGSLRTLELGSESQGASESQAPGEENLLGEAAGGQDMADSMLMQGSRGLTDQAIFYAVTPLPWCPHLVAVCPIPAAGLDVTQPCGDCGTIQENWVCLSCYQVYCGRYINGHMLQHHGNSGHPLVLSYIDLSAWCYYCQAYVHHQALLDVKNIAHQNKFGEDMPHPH
Put plainly: Inhibition of human recombinant HDAC6 by Michaelis-Menten equation analysis.

In data set [11] the target is Histone deacetylase 4 (Homo sapiens, UniProt P56524). In words: Inhibition of human recombinant HDAC4 by Michaelis-Menten equation analysis.
Histone deacetylase 4, sequence (P56524 whole entry): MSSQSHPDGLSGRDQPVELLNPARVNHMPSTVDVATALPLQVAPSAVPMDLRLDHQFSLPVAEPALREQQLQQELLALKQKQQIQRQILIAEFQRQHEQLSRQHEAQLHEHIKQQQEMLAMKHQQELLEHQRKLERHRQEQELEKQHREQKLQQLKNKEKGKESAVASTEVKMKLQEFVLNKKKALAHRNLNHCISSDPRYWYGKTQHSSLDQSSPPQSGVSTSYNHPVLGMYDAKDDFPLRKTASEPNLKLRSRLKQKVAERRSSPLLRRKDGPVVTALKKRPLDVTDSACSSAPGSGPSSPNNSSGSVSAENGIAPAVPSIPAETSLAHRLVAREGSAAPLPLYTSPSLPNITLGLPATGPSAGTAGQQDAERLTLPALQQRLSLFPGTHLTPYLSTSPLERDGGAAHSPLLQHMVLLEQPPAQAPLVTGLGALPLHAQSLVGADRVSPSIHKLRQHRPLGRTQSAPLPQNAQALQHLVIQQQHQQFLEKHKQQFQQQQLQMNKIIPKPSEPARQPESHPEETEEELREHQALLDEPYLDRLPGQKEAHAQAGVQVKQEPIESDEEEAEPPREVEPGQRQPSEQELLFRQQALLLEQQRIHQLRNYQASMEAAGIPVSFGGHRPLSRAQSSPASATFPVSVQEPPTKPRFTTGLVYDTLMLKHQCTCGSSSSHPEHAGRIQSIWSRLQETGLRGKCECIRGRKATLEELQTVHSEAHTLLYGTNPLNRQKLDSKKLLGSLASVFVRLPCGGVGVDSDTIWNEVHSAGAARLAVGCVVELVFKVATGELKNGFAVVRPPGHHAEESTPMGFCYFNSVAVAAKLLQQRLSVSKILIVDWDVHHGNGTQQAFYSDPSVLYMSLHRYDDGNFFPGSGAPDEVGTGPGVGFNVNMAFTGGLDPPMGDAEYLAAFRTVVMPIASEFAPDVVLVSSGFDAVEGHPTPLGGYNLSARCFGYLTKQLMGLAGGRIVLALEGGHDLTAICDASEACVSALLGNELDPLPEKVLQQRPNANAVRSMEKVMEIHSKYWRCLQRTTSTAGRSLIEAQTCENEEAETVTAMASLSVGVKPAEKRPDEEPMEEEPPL
The target of data set [12] is T1, Histone deacetylase 8. Put plainly: Inhibition of human recombinant HDAC8 by Michaelis-Menten equation analysis.
The target in data set [13] is Histone deacetylase 2 (Homo sapiens, UniProt Q92769). In words: Inhibition of human recombinant HDAC2 by Michaelis-Menten equation analysis.
Histone deacetylase 2, sequence (Q92769 whole entry): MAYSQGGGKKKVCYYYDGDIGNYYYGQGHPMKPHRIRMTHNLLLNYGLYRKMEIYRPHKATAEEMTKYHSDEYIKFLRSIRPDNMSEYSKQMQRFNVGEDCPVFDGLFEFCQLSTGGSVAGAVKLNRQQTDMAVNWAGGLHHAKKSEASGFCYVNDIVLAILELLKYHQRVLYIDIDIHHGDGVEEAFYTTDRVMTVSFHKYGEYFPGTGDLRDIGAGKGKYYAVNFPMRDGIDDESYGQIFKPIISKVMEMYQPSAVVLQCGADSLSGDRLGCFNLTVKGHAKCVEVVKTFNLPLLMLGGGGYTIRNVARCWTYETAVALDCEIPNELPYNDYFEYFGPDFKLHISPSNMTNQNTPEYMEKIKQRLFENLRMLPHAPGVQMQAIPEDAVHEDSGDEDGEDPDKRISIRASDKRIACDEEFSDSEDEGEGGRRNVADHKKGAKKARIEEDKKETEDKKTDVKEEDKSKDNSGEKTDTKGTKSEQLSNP
Data set [14] concerns the target Histone deacetylase 1 (Homo sapiens, UniProt Q13547). Put plainly: Inhibition of human recombinant HDAC1 by Michaelis-Menten equation analysis.
For data set [15], the species on record is Homo sapiens. In words: Selectivity ratio of Ki for human recombinant HDAC8 to Ki for human recombinant HDAC2.
The species named for data set [16] is Homo sapiens. In words: Selectivity ratio of Ki for human recombinant HDAC5 to Ki for human recombinant HDAC2.
For data set [17], the species on record is Homo sapiens. Put plainly: Selectivity ratio of Ki for human recombinant HDAC6 to Ki for human recombinant HDAC2.
The species entered for data set [18] is Homo sapiens. Put plainly: Selectivity ratio of Ki for human recombinant HDAC4 to Ki for human recombinant HDAC2.
Data set [19] is filed under the species Homo sapiens. Put plainly: Selectivity ratio of Ki for human recombinant HDAC1 to Ki for human recombinant HDAC2.

Histone deacetylase 5, sequence (Q9UQL6 whole entry): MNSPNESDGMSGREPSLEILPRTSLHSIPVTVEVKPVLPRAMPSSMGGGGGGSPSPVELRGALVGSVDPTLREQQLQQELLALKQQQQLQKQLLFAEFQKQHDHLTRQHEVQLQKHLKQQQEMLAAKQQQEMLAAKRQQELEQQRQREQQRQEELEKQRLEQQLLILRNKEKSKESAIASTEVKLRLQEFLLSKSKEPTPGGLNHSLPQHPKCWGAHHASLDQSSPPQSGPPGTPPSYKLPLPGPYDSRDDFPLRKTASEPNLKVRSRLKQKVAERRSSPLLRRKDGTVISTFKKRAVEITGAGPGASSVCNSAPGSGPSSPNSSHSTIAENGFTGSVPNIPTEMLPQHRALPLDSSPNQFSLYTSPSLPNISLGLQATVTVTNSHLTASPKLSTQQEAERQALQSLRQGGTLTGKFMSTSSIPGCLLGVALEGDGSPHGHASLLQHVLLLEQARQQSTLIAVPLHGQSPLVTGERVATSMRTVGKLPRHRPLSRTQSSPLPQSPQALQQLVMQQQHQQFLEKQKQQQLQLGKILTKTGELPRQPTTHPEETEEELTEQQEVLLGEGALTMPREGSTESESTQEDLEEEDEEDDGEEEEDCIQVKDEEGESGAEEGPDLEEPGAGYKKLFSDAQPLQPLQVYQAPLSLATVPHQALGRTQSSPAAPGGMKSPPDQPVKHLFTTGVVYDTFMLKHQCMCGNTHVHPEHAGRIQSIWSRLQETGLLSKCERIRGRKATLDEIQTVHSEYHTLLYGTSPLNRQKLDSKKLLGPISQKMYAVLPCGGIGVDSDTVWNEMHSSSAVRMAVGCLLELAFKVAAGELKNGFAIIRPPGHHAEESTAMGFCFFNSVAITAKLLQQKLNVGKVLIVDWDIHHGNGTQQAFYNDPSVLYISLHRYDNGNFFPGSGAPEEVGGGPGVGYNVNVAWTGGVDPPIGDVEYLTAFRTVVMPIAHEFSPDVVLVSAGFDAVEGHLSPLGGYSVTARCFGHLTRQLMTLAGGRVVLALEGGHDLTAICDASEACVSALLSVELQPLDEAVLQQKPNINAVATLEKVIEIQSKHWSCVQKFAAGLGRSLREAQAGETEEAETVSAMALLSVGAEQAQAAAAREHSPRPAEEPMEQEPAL
Histone deacetylase 1, sequence (Q13547 whole entry): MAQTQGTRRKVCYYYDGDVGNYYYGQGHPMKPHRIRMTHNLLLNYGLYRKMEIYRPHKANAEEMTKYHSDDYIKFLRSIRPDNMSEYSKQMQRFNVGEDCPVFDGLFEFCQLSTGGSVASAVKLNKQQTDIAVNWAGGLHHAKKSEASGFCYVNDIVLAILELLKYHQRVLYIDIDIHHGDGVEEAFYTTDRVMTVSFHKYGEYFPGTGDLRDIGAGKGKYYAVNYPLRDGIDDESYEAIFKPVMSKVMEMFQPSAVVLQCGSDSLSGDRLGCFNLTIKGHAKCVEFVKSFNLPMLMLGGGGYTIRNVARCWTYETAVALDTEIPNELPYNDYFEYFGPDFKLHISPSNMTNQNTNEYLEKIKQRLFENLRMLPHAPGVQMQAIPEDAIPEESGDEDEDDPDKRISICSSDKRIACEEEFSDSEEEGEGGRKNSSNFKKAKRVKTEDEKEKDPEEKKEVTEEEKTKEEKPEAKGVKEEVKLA

As for `O=C(CCCCCCC(=O)Nc1ccccc1)NO` [VORINOSTAT], the GI50 (usually the concentration at which growth is held to half of that of the control) at 72 h in data set [1] was determined as 19000 nM. Further, in data set [2], the half-life (usually the time needed for the level to fall by half in the phase considered) at 0.4 ug/mL is 0.467 h. The GI50 in [3] was found to be 5560 nM; in [4] it was 2500 nM; in data set [5], 900 nM; in data set [6], 2100 nM.
Regarding `O=c1c(O)ccccc1-c1ccccc1`, the t1/2 in data set [7] was > 1 h. Further, halving of growth in data set [1] (GI50 at 72 h) required 96500 nM. For the same compound, the half-life at 0.4 ug/mL in [2] was 1.55 h. The GI50 turned out to be 29400 nM in [3], 15200 nM in [4], 3330 nM in [5] and 7830 nM in data set [6]. Also, the Ki – broadly, a measure of affinity in units of concentration, obtained from inhibition or displacement – was 0.53 nM in data set [8]; > 2500 nM in data set [9]; 527 nM in data set [10]; > 20000 nM in data set [11]; 1.09 nM in data set [12]; 0.26 nM in [13]. In addition, in data set [14], the inhibition constant (Ki) is > 2500 nM.
In the case of `COc1ccc(OC)c(-c2ccccc(O)c2=O)c1`, the t1/2 in data set [7] is > 1 h. Also, the GI50 at 72 h in data set [1] was > 100000 nM. Further, the GI50 in data set [3] worked out at 14100 nM; in [4], 46600 nM; in data set [5], 760 nM; in data set [6] it was 3050 nM. For the same compound, the Ratio Ki in data set [15], in [16], in data set [17], in [18] and in [19] was > 100 in each case. For the same compound, the inhibition constant Ki was > 2500 nM in data set [9]; > 2500 nM in data set [10]; > 20000 nM in data set [11]; 811 nM in data set [12]; 0.42 nM in data set [13]; > 2500 nM in data set [14].

These data come from ChEMBL document CHEMBL2407068, “Tropolones as lead-like natural products: the development of potent and selective histone deacetylase inhibitors” (ACS Med Chem Lett, 2013).
